Measurements taken from ChEMBL document CHEMBL1126685, “Bronchodilator activity of xanthine derivatives substituted with functional groups at the 1- or 7-position” (J Med Chem, 1993).

Key:
Cavia porcellus [1] = experiment: Positive chronotropic effect, 15% increase in heart rate of male Hartley guinea pigs on intraduodenal administration (mean of 3-5 animals); type: functional
Outline: (§1)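 Urethane-anesthetized (1.5 g/kg ip), ventilated male Hartley guinea pigs; compound suspended in 0.5% carboxymethylcellulose given intraduodenally 5 min before iv acetylcholine 40 μg/kg (jugular, every 15 min, after three stable responses); Konzett–Rossler overflow bronchospasm and carotid-pulse heart rate followed 110 min.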

[2] = Bronchoselectivity expressed as ratio of stimulatory activity in the right atrium (EC15) to relaxant activity in the tracheal muscle (EC50); type: functional, Cardiac atrium
[3] = biological target: Adenosine A2 receptor (guinea pig); experiment: Binding affinity against adenosine A2 receptor of striatal membrane using [3H]CGS-21680 as a radioligand
[4] = biological target: cyclic AMP phosphodiesterase (guinea pig); experiment: Inhibition of cyclic AMP-phosphodiesterase ( PDE) in the supernatant of tracheal muscle homogenate
Cavia porcellus [5] = experiment: Bronchodilatory effect, 50% inhibition of spasmogen-induced response in male Hartley guinea pigs on intraduodenal administration; type: functional; outline: as §1
Cavia porcellus [6] = species on record: Cavia porcellus; experiment: Effective concentration required in vitro for tracheal muscle (from male Hartley guinea pigs) relaxation; type: functional; conditions: Trachea
Outline: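 Tracheal ring chains from male Hartley guinea pigs (300–500 g), 37 °C Krebs-Henseleit pH 7.4, 95% O2–5% CO2, 0.5 g tension, spontaneous tone; cumulative compound addition, isotonic recording.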

Cavia porcellus [7] = species on record: Cavia porcellus; experiment: Effective concentration required in vitro for heart stimulation (right atrium) in guinea pig; type: functional; conditions: Cardiac atrium
Outline: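 Isolated right atrium of male Hartley guinea pigs, 25 °C Krebs-Henseleit gassed 95% O2–5% CO2, 0.5 g tension; cumulative concentrations; beating rate via cardiometer triggered by isometric contraction. EC15 = concentration raising rate 15% above unstimulated; 3–5 experiments.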

Adenosine receptor A1 = biological target: T1, Adenosine receptor A1 (Cavia porcellus, UniProt P47745); experiment: Binding affinity against adenosine A1 receptor of cerebral cortex using [3H]CPX as a radioligand; type: tissue-based
T1 sequence (P47745 whole entry): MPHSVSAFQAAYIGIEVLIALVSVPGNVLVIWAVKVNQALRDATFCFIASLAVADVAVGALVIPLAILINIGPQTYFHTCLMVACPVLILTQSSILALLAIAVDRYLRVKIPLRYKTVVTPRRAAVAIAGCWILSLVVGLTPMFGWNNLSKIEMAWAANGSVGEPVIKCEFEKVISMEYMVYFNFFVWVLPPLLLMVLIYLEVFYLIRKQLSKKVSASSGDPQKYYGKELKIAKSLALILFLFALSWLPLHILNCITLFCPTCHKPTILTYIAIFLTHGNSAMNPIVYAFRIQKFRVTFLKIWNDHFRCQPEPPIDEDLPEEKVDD

[8] = Bronchoselectivity expressed as ratio of positive chronotropic action (ED15) to bronchodilator action (ED50)

SMILES: C=CCCn1c(=O)c2[nH]cnc2n(CCC)c1=O
- ED15 (Cavia porcellus [1]): 11 mg/kg
- Selectivity [2]: 22.5
- Ki [3]: 3.2 µM
- Ki [4]: 14.6 µM
- ED50 (Cavia porcellus [5]): 1.84 mg/kg
- EC50 (Cavia porcellus [6]): 0.2 µM
- EC15 (Cavia porcellus [7]): 4.5 µM
- Ki (Adenosine receptor A1): 0.06 µM
- Selectivity [8]: 6
